Reference: ChEMBL document CHEMBL1144424, “Synthesis and biological evaluation of 14-alkoxymorphinans. 22.(1) Influence of the 14-alkoxy group and the substitution in position 5 in 14-alkoxymorphinan-6-ones on in vitro and in vivo activities” (J Med Chem, 2005)

Experiments:
[1] = Relative agonistic activity against opioid receptor delta in mouse vas deferens and opioid receptor mu in guinea pig ileum; format: functional
[2] = target: Mu-type opioid receptor (Cavia porcellus, UniProt P97266); experiment: In vitro agonistic activity against opioid receptor mu of guinea pig ileum; format: functional, tissue-based
Mu-type opioid receptor (Cavia porcellus, UniProt P97266), sequence (P97266 whole entry): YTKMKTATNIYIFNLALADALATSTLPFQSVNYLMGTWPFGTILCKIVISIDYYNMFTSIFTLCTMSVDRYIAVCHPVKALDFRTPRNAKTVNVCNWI
Procedure, shortened: (§1)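 Field stimulation with supramaximal-voltage bipolar rectangular pulses of male guinea-pig ileum myenteric plexus longitudinal muscle and of mouse vas deferens. Inhibition of the electrically evoked twitch; IC50 values as mean ± SEM.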

[3] = target: Delta-type opioid receptor (Mus musculus, UniProt P32300); experiment: In vitro agonistic activity against opioid receptor delta of mouse vas deferens; format: functional, tissue-based; procedure, shortened: as §1
Delta-type opioid receptor (Mus musculus, UniProt P32300), sequence (P32300 whole entry): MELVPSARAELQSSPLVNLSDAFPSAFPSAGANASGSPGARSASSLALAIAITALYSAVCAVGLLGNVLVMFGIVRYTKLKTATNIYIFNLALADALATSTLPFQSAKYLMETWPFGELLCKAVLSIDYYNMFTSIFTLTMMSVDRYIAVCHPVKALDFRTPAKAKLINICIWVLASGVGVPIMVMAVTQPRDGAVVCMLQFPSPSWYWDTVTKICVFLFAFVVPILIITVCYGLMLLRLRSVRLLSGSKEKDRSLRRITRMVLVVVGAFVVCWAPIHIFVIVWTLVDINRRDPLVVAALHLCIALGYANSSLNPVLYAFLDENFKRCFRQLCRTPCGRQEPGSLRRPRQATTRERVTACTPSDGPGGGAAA

[4] = test system: Mus musculus; experiment: Antinociceptive potencie was assessed after subcutaneous administration of compound by hotplate test (HP) in mice; format: functional
Procedure, shortened: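 Male CD-1 mice (20-25 g), compound in sterile Ringer's solution given sc, 10 animals per dose. Paw licking or jumping on 55 °C hot-plate; pre-drug control latency (non-responders within 3 s excluded), 12 s cutoff.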

[5] = target: Kappa-type opioid receptor (Cavia porcellus, UniProt P41144); experiment: Inhibition of [3H]U-69593 binding to opioid receptor kappa from guinea pig brain membranes
Kappa-type opioid receptor, sequence (P41144 whole entry): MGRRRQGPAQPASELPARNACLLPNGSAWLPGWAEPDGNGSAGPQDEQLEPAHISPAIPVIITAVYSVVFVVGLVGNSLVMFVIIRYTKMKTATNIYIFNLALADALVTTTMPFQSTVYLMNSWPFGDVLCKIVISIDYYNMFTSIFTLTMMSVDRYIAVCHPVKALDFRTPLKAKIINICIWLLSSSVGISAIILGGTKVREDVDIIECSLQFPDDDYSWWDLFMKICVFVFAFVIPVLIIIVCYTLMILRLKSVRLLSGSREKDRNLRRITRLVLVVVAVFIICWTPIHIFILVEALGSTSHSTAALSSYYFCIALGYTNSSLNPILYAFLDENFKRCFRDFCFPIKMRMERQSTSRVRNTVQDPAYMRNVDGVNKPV

[6] = target: Mu-type opioid receptor (Rattus norvegicus, UniProt P33535); experiment: Inhibition of [3H]DAMGO binding to opioid receptor mu from rat brain membranes; format: cell membranes, Membrane
Mu-type opioid receptor (Rattus norvegicus, UniProt P33535), sequence (P33535 whole entry): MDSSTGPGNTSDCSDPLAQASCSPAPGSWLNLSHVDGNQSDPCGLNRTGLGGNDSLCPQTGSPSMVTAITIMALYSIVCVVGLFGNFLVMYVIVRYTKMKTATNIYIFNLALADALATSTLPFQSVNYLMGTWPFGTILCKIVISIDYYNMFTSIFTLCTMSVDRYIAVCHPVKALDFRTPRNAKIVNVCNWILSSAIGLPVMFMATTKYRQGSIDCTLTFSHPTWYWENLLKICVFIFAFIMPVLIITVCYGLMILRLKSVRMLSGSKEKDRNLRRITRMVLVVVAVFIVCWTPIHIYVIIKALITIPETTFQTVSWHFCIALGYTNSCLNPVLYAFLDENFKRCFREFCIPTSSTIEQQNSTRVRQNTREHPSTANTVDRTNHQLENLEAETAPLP
Procedure, shortened: (§2)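 Sprague-Dawley rat brain membranes (0.3-0.5 mg protein) in 50 mM Tris-HCl incubated with 0.5 nM [3H]DAMGO or [3H][Ile5,6]deltorphin II, 45 min at 35 °C. GF/C filtration, ice-cold Tris-HCl washes; nonspecific binding with 10 µM naloxone. Duplicates, 3-4 independent experiments; Ki as mean ± SEM.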

[7] = target: Delta-type opioid receptor (Rattus norvegicus, UniProt P33533); experiment: Inhibition of [3H][Ile5,6]deltorphin II binding to opioid receptor delta from rat brain membranes; format: cell membranes, Membrane; procedure, shortened: as §2
Delta-type opioid receptor (Rattus norvegicus, UniProt P33533), sequence (P33533 whole entry): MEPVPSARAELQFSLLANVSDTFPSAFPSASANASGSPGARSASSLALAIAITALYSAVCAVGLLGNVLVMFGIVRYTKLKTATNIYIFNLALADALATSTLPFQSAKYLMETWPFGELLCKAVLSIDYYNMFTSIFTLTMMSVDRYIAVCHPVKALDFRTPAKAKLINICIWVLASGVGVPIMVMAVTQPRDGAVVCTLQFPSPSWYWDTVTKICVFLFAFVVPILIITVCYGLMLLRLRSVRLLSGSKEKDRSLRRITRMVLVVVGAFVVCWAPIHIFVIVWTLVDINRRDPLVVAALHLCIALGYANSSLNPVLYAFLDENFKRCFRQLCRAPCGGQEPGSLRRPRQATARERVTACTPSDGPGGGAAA

[8] = target: Opioid receptors; mu & delta (Rattus norvegicus) (UniProt P33533+P33535); experiment: Ratio of binding affinities for opioid receptors delta and mu; format: protein assay
Opioid receptors; mu & delta (Rattus norvegicus), sequence (P33533 whole entry, looked up): as the sequence (P33533 whole entry) above
Opioid receptors; mu & delta (Rattus norvegicus), sequence (P33535 whole entry, looked up): as the sequence (P33535 whole entry) above
Procedure, shortened: (§3)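 Ratios of Ki values from competition binding. Rat brain membranes were used with 0.5 nM [3H]DAMGO (mu) or [3H][Ile5,6]deltorphin II (delta), 45 min at 35 °C. Guinea pig brain membranes were used with 1 nM [3H]U69,593 (kappa), 30 min at 30 °C. Nonspecific binding was defined with 10 µM naloxone.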

[9] = Ratio of binding affinities for opioid receptors kappa and mu; procedure, shortened: as §3
[10] = test system: Mus musculus; experiment: Gastrointestinal (GI) motility was assessed by colonic bead expulsion after subcutaneous administration in mice; format: functional; settings: sc
[11] = species: Mus musculus; experiment: Ratios of colonic bead expulsion to that of antinociceptive potencie by hotplate test in mice; format: functional

Compound | Ratio [1] | IC50 [2] | IC50 [3] | AD50 [4] | Ki [5] | Ki [6] | Ki [7] | Selectivity [8] | Selectivity [9] | ED50 [10] | Ratio [11]
CO[C@@]12CCC(=O)[C@]3(C)Oc4c(O)ccc5c4[C@@]31CCN(C)[C@@H]2C5 | 4 | 6.1 nM | 24.4 nM | 280 nmol/kg | 25.2 nM | 0.15 nM | 13.3 nM | 89 | 168 |  | 
CN1CC[C@]23c4c5ccc(O)c4O[C@H]2[C@@H](O)C=C[C@H]3[C@H]1C5 [MORPHINE] |  |  |  | 6690 nmol/kg |  |  |  |  |  | 7.62 µmol/kg | 
CN1CC[C@]23c4c5ccc(O)c4O[C@H]2C(=O)CC[C@@]3(OCc2ccccc2)[C@H]1C5 | 1.7 | 0.9 nM | 1.5 nM | 9.6 nmol/kg | 1.18 nM | 0.12 nM | 2.14 nM | 18 | 10 | 0.027 µmol/kg | 2.8
CN1CC[C@]23c4c5ccc(O)c4O[C@@]2(C)C(=O)CC[C@@]3(OCc2ccccc2)[C@H]1C5 | 4.6 | 0.5 nM | 2.3 nM | 65 nmol/kg | 2.46 nM | 0.18 nM | 3.67 nM | 20 | 14 | 0.074 µmol/kg | 1.1
CCO[C@@]12CCC(=O)[C@]3(C)Oc4c(O)ccc5c4[C@@]31CCN(CCc1ccccc1)[C@@H]2C5 | 5.1 | 1.9 nM | 9.7 nM | 109 nmol/kg | 83.2 nM | 0.16 nM | 3.14 nM | 20 | 520 | 0.121 µmol/kg | 1.1
CO[C@@]12CCC(=O)[C@@H]3Oc4c(O)ccc5c4[C@@]31CCN(C)[C@@H]2C5 |  | 2 nM | 30.5 nM | 53 nmol/kg |  |  | 4.8 nM |  |  | 0.022 µmol/kg | 
CN1CC[C@]23c4c5ccc(O)c4O[C@H]2C(=O)CC[C@@]3(OCc2c(Cl)cccc2Cl)[C@H]1C5 | 0.2 | 1000 nM | 209 nM | 1640 nmol/kg | 33.2 nM | 10.3 nM | 152 nM | 15 | 3.2 | 2.49 µmol/kg | 1.5
C=CCO[C@@]12CCC(=O)[C@@H]3Oc4c(O)ccc5c4[C@@]31CCN(C)[C@@H]2C5 | 3.6 | 17.6 nM | 63 nM | 35 nmol/kg | 33.8 nM | 0.61 nM | 36 nM | 59 | 55 | 0.037 µmol/kg | 1.1
CN1CC[C@]23c4c5ccc(O)c4O[C@H]2C(=O)CC[C@@]3(OCc2cccc3ccccc23)[C@H]1C5 | 0.9 | 0.9 nM | 0.8 nM | 14.4 nmol/kg | 0.92 nM | 0.18 nM | 2.92 nM | 16 | 5.1 | 0.0118 µmol/kg | 0.8
